The values below come from ChEMBL document CHEMBL1121417, “[1-beta-Mercapto-beta,beta-cyclopentamethylenepropionic acid),2-(O-methyl)tyrosine ]argine-vasopressin and [1-beta-mercapto-beta,beta-cyclopentamethylenepropionic acid)]argine-vasopressine, two highly potent antagonists of the vasopressor response to arginine-vasopressin” (J Med Chem, 1980).

Starred links: 1 amine or outer side, 2 acyl side, 3 side chain; linkers in the order of their positions; H or OH if unused. Positions of bridges follow the written chain, without caps; N, C: chain ends. Non-standard residues stand in square brackets, D forms with d. Residues, ends and D or L forms follow the SMILES beside them. X1 = O=C(CC1(S[*:2])CCCCC1)[*:1]; X2 = CC(C)(CC(=O)[*:1])S[*:2]; Mpa = O=C(O)CCS

Assay [1] has as its system Rattus norvegicus. In words: Tested for intravenous antidiuretic activity in rats. It counts as functional, Urine. The arrangement: unit: U/mg. An outline of the steps: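 Intravenous antidiuretic assay in rats under ethanol anesthesia. Agonistic activity is expressed in units per milligram.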
For assay [2], the species on record is Rattus norvegicus. Description: Tested for […] anti-oxytocic effect in the absence of Mg2+ in rats. It counts as functional, organism-based. To be noted: for Kb: Rattus norvegicus, read-out: pA2 (converted). An outline of the steps: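 Isolated rat uterus in vitro in a medium without Mg2+. Antagonism is expressed as pA2 by the Schild method, computed per assay group, with mean ± SE and the number of assays.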

Assay [3] deals with Rattus norvegicus. In words: Tested for intravenous anti-oxytocic effect in the presence of Mg2+ in rats. It counts as functional, organism-based. The conditions noted are these: read-out: pA2 (converted).
Assay [4] has as its system Rattus norvegicus. In words: Tested for intravenous anti-vasopressor pA2 effect in rats. It is filed as functional, organism-based. The conditions noted are these: for Kb: Rattus norvegicus, read-out: pA2 (converted). An outline of the steps: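 Vasopressor assay in rats pretreated with phenoxybenzamine under urethane anesthesia, using intravenous injections. The pA2 is derived by the Schild method for each assay group and reported as mean ± SE, with the number of assays given.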

For assay [5], the system named is Rattus norvegicus. Description: Tested for intravenous anti-oxytocic effect in in vivo in rats. It is filed as functional, organism-based. To be noted: read-out: pA2 (converted). An outline of the steps:
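Rat uterus in situ; antagonism expressed as pA2 by the Schild method, calculated for each assay group and reported as mean ± SE, with the number of assays given.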

Assay [6] relates to Rattus norvegicus. Description: Tested for intravenous anti-oxytocic effect in the absence of Mg2+ in rats; agonist at concentration of 47 units/kg. It counts as functional, organism-based. The conditions noted are these: filed as agonist.
The subject of assay [7] is Rattus norvegicus. In words: Tested for intravenous anti-vasopressor pA2 effect in rats; agonist at concentration of 346 units/kg. The conditions noted are these: filed as agonist, in the assay text read “346 units/mg” for “346 units/kg”. It is filed as functional, organism-based. The method, boiled down: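 Vasopressor assay in rats anesthetized with urethane and pretreated with phenoxybenzamine, with intravenous injections. Antagonism is expressed as pA2, calculated by Schild's method for each assay group and reported as mean ± SE, with the number of assays given.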

In assay [8] the test system is Rattus norvegicus. In words: Tested for intravenous anti-oxytocic effect in the absence of Mg2+ in rats; agonist at concentration of 8 units/kg. It is filed as functional, organism-based. The conditions noted are these: filed as agonist.
The subject of assay [9] is Rattus norvegicus. In words: Tested for intravenous anti-vasopressor pA2 effect in rats; agonist at concentration of 4 units/mg. The conditions noted are these: filed as agonist.

For `COc1ccc(C[C@@H]2NC(=O)CCSSC[C@@H](C(=O)N3CCC[C@H]3C(=O)N[C@@H](CCCN=C(N)N)C(=O)NCC(N)=O)NC(=O)[C@H](CC(N)=O)NC(=O)[C@H](CCC(N)=O)NC(=O)[C@H](Cc3ccccc3)NC2=O)cc1` [listing 1 of 2 here], the Antidiuretic activity with Rattus norvegicus [1] turned out to be 830.

As for `COc1ccc(C[C@@H]2NC(=O)CC3(CCCCC3)SSC[C@@H](C(=O)N3CCC[C@H]3C(=O)N[C@@H](CCCN=C(N)N)C(=O)NCC(N)=O)NC(=O)[C@H](CC(N)=O)NC(=O)[C@H](CCC(N)=O)NC(=O)[C@H](Cc3ccccc3)NC2=O)cc1` (Y(Me)FQNCPRG-NH2; linker N-5 via X1), the pA2 (commonly a measure of antagonist potency on a negative log scale) in the assay listed under Rattus norvegicus [2] was 8.13; in the assay on Rattus norvegicus [4], 8.67. In addition, the Kb in the assay listed under Rattus norvegicus [2] is 7.41 nM; with Rattus norvegicus [3] it was 57.5 nM; with Rattus norvegicus [4], 2.4 nM; with Rattus norvegicus [5] it was 240 nM. Further, the Antidiuretic activity in the assay on Rattus norvegicus [1] stood at 0.31.

Consider `N=C(N)NCCC[C@@H](NC(=O)[C@@H]1CCCN1C(=O)[C@@H]1CSSCCC(=O)N[C@@H](Cc2ccc(O)cc2)C(=O)N[C@@H](Cc2ccccc2)C(=O)N[C@@H](CCC(N)=O)C(=O)N[C@@H](CC(N)=O)C(=O)N1)C(=O)NCC(N)=O` [DESMOPRESSIN], for which, in the assay with Rattus norvegicus [1], the Antidiuretic activity is reported as 1745. Further, the pA2 result in the assay on Rattus norvegicus [6] and with Rattus norvegicus [7] was “Agonist” in each case.

Regarding `CC(C)[C@@H]1NC(=O)[C@H](Cc2ccccc2)NC(=O)[C@H](Cc2ccc(O)cc2)NC(=O)CCSSC[C@@H](C(=O)N2CCC[C@H]2C(=O)N[C@H](CCCNC(=N)N)C(=O)NCC(N)=O)NC(=O)[C@H](CC(N)=O)NC1=O` ([Mpa]YFVNCP[dR]G-NH2; disulfide 1-6), the Antidiuretic activity with Rattus norvegicus [1] was determined as 1230. Also, in the assay on Rattus norvegicus [8], the pA2 entry is “agonist at concentration of 8 units/kg”. Further, in the assay with Rattus norvegicus [4], the Kb is 93.3 nM.

In turn, `CC1(C)CC(=O)N[C@@H](Cc2ccc(O)cc2)C(=O)N[C@@H](Cc2ccccc2)C(=O)N[C@@H](CCC(N)=O)C(=O)N[C@@H](CC(N)=O)C(=O)N[C@H](C(=O)N2CCC[C@H]2C(=O)N[C@@H](CCCN=C(N)N)C(=O)NCC(N)=O)CSS1` (YFQNCPRG-NH2; linker N-5 via X2) [listing 1 of 2 here] registered an Antidiuretic activity in the assay on Rattus norvegicus [1] of 42.

As for `NC(=O)CC[C@@H]1NC(=O)[C@H](Cc2ccccc2)NC(=O)[C@H](Cc2ccc(O)cc2)NC(=O)CC2(CCCCC2)SSC[C@@H](C(=O)N2CCC[C@H]2C(=O)N[C@@H](CCCN=C(N)N)C(=O)NCC(N)=O)NC(=O)[C@H](CC(N)=O)NC1=O` (YFQNCPRG-NH2; linker N-5 via X1) [listing 1 of 2 here], the Antidiuretic activity with Rattus norvegicus [1] was determined as 0.033.

In turn, `CC(C)[C@@H]1NC(=O)[C@H](Cc2ccccc2)NC(=O)[C@H](Cc2ccc(O)cc2)NC(=O)CC(C)(C)SSC[C@@H](C(=O)N2CCC[C@H]2C(=O)N[C@H](CCCN=C(N)N)C(=O)NCC(N)=O)NC(=O)[C@H](CC(N)=O)NC1=O` (YFVNCP[dR]G-NH2; linker N-5 via X2) [listing 1 of 2 here] displayed an Antidiuretic activity in the assay on Rattus norvegicus [1] of 123.

Take `CC(C)[C@@H]1NC(=O)[C@H](Cc2ccccc2)NC(=O)[C@H](Cc2ccc(O)cc2)NC(=O)CC2(CCCCC2)SSC[C@@H](C(=O)N2CCC[C@H]2C(=O)N[C@H](CCCN=C(N)N)C(=O)NCC(N)=O)NC(=O)[C@H](CC(N)=O)NC1=O` (YFVNCP[dR]G-NH2; linker N-5 via X1) [listing 1 of 2 here]: the Kb in the assay listed under Rattus norvegicus [2] is 240 nM; in the assay on Rattus norvegicus [4], 20.9 nM.

As for `CC(C)[C@@H]1NC(=O)[C@H](Cc2ccccc2)NC(=O)[C@H](Cc2ccc(O)cc2)NC(=O)CC(C)(C)SSC[C@@H](C(=O)N2CCC[C@H]2C(=O)N[C@H](CCCN=C(N)N)C(=O)NCC(N)=O)NC(=O)[C@H](CC(N)=O)NC1=O` (YFVNCP[dR]G-NH2; linker N-5 via X2) [listing 2 of 2 here], the Kb in the assay listed under Rattus norvegicus [2] is 58.9 nM; in the assay on Rattus norvegicus [4], 15.1 nM.

Consider `COc1ccc(C[C@@H]2NC(=O)CC(C)(C)SSC[C@@H](C(=O)N3CCC[C@H]3C(=O)N[C@@H](CCCN=C(N)N)C(=O)NCC(N)=O)NC(=O)[C@H](CC(N)=O)NC(=O)[C@H](CCC(N)=O)NC(=O)[C@H](Cc3ccccc3)NC2=O)cc1` (Y(Me)FQNCPRG-NH2; linker N-5 via X2) [listing 1 of 2 here], for which the Kb in the assay filed under Rattus norvegicus [2] is 24.5 nM; with Rattus norvegicus [4], 20.4 nM.

As to `COc1ccc(C[C@@H]2NC(=O)CCSSC[C@H](C(=O)N3CCC[C@H]3C(=O)N[C@@H](CCCN=C(N)N)C(=O)NCC(N)=O)NC(=O)[C@H](CC(N)=O)NC(=O)[C@H](CCC(N)=O)NC(=O)[C@H](Cc3ccccc3)NC2=O)cc1`, in the assay on Rattus norvegicus [9], the pA2 entry was “agonist at concentration of 4 units/kg”.

Regarding `CC1(C)CC(=O)N[C@@H](Cc2ccc(O)cc2)C(=O)N[C@@H](Cc2ccccc2)C(=O)N[C@@H](CCC(N)=O)C(=O)N[C@@H](CC(N)=O)C(=O)N[C@H](C(=O)N2CCC[C@H]2C(=O)N[C@@H](CCCN=C(N)N)C(=O)NCC(N)=O)CSS1` (YFQNCPRG-NH2; linker N-5 via X2) [listing 2 of 2 here], the figures for the Kb in the assay listed under Rattus norvegicus [2] and in the assay with Rattus norvegicus [4] were 117 nM and 35.5 nM, respectively.

Take `COc1ccc(C[C@@H]2NC(=O)CCSSC[C@@H](C(=O)N3CCC[C@H]3C(=O)N[C@@H](CCCN=C(N)N)C(=O)NCC(N)=O)NC(=O)[C@H](CC(N)=O)NC(=O)[C@H](CCC(N)=O)NC(=O)[C@H](Cc3ccccc3)NC2=O)cc1` [listing 2 of 2 here]: in the assay listed under Rattus norvegicus [2], the Kb is 38.9 nM.

With `COc1ccc(C[C@@H]2NC(=O)CC(C)(C)SSC[C@@H](C(=O)N3CCC[C@H]3C(=O)N[C@@H](CCCN=C(N)N)C(=O)NCC(N)=O)NC(=O)[C@H](CC(N)=O)NC(=O)[C@H](CCC(N)=O)NC(=O)[C@H](Cc3ccccc3)NC2=O)cc1` (Y(Me)FQNCPRG-NH2; linker N-5 via X2) [listing 2 of 2 here], the Antidiuretic activity in the assay on Rattus norvegicus [1] worked out at 3.5.

For the compound `NC(=O)CC[C@@H]1NC(=O)[C@H](Cc2ccccc2)NC(=O)[C@H](Cc2ccc(O)cc2)NC(=O)CC2(CCCCC2)SSC[C@@H](C(=O)N2CCC[C@H]2C(=O)N[C@@H](CCCN=C(N)N)C(=O)NCC(N)=O)NC(=O)[C@H](CC(N)=O)NC1=O` (YFQNCPRG-NH2; linker N-5 via X1) [listing 2 of 2 here], the values for the Kb in the assay on Rattus norvegicus [3], in the assay with Rattus norvegicus [4] and with Rattus norvegicus [5] were 64.6 nM, 4.47 nM and 162 nM, respectively.

In turn, `CC(C)[C@@H]1NC(=O)[C@H](Cc2ccccc2)NC(=O)[C@H](Cc2ccc(O)cc2)NC(=O)CC2(CCCCC2)SSC[C@@H](C(=O)N2CCC[C@H]2C(=O)N[C@H](CCCN=C(N)N)C(=O)NCC(N)=O)NC(=O)[C@H](CC(N)=O)NC1=O` (YFVNCP[dR]G-NH2; linker N-5 via X1) [listing 2 of 2 here] showed an Antidiuretic activity with Rattus norvegicus [1] of 0.1.
